Reference: ChEMBL document CHEMBL3045688, “Cytotoxic and insecticidal activities of derivatives of harmine, a natural insecticidal component isolated from Peganum harmala” (2010)
≈ marks a conversion by molar mass, not a printed value. Calls of active or inactive are those of the source. The rule behind the calls is not given here.

Tests used:
Lipaphis erysimi [1] = assay: Insecticidal activity against Lipaphis erysimi (mustard aphids) assessed as increase in mortality at 50 to 200 mg/L after 24 to 48 hr; type: functional, organism-based
Procedure, shortened: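 Apterous adult Lipaphis erysimi reared on mustard leaves. Leaf discs carrying 30–50 aphids dipped 3 s in aqueous suspensions (10 g/L DMSO/acetone stock, 0.5% emulsifier) at 50, 100, 200 mg/L final, blotted, held at 25 ± 1 °C and 50–60% RH. Mortality scored at 24 and 48 h, corrected against solvent control. Triplicate; LC50/LC90 by probit–log concentration regression.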

Culex quinquefasciatus [2] = assay: Insecticidal activity against fourth-instar larval stage of Culex quinquefasciatus assessed as increase in mortality at 50 to 100 mg/L after 24 hr; type: functional, organism-based
Procedure, shortened: (§1)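 Early 4th-instar Culex pipiens quinquefasciatus larvae, 20 per bowl in 10 mL test solution. Compounds taken from a 10 g/L DMSO/acetone stock into water with 0.5% Tween-80 (final 1, 10, 50, 100 mg/L), held at 27 °C. Dead larvae, those unable to reach the surface on shaking, counted at 0, 2, 12 and 24 h. Abbott-corrected against solvent control, triplicate; LC50/LC90 by probit regression.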

[3] = Cytotoxicity against Spodoptera frugiperda (fall armyworm) Sf9 cells assessed as growth inhibition at 200 mg/L after 24 hr by MTT assay; type: functional; details: for inhibition of growth at 200 µg/mL: Spodoptera frugiperda, Sf9, 24 h, read-out: GI
Procedure, shortened: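 Sf9 cells kept at 27 °C in TC-199-MK with 10% FCS, L-glutamine and penicillin–streptomycin–neomycin. Log-phase cells in 96-well plates were exposed for 6, 12 or 24 h to compounds diluted in medium from a 1,000 mg/L DMSO stock, with 1% DMSO final; DMSO alone as control. MTT added for 3 h, formazan dissolved in DMSO, A570 read. Inhibition % = (Acontrol−Atreatment)/Acontrol×100. Run in triplicate.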

Culex quinquefasciatus [4] = assay: Insecticidal activity against fourth-instar larval stage of Culex quinquefasciatus assessed as increase in mortality after 2 to 24 hr; type: functional, organism-based; procedure, shortened: as §1
Culex quinquefasciatus [5] = assay: Insecticidal activity against fourth-instar larval stage of Culex quinquefasciatus assessed as mortality at 1 mg/L after 24 hr; type: functional
Procedure, shortened: (§2)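 Early 4th-instar Culex pipiens quinquefasciatus from laboratory cultures, 20 per bowl in 10 mL test solution at 27 °C. Compounds from a 10 g/L DMSO–acetone stock suspended in water with 0.5% Tween-80 to 1, 10, 50 or 100 mg/L final. Dead larvae, those unable to reach the surface on shaking, counted at 0, 2, 12 and 24 h. Abbott-corrected against solvent control; triplicate; probit analysis.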

Lipaphis erysimi [6] = assay: Insecticidal activity against Lipaphis erysimi (mustard aphids) assessed as mortality at 200 mg/L after 48 hr; type: functional; details: in Brassica
Procedure, shortened: (§3)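 Apterous adult Lipaphis erysimi reared on mustard leaves. Compounds from a 10 g/L DMSO–acetone stock suspended in water with 0.5% emulsifier to 50, 100 or 200 mg/L. Leaf discs carrying 30–50 aphids were dipped 3 s and blotted, then held at 25 ± 1 °C and 50–60% RH. Mortality scored at 24 and 48 h and corrected against solvent control. Triplicate; LC50/LC90 by probit–log concentration regression.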

Lipaphis erysimi [7] = assay: Insecticidal activity against Lipaphis erysimi (mustard aphids) assessed as increase in mortality after 48 hr; type: functional
Lipaphis erysimi [8] = assay: Insecticidal activity against Lipaphis erysimi (mustard aphids) assessed as mortality at 50 mg/L after 24 hr; type: functional; details: in Brassica; procedure, shortened: as §3
Culex quinquefasciatus [9] = assay: Insecticidal activity against fourth-instar larval stage of Culex quinquefasciatus assessed as increase in mortality after 24 hr; type: functional; procedure, shortened: as §2
Culex quinquefasciatus [10] = assay: Insecticidal activity against fourth-instar larval stage of Culex quinquefasciatus assessed as mortality at 100 mg/L after 24 hr; type: functional; procedure, shortened: as §2
Culex quinquefasciatus [11] = assay: Insecticidal activity against fourth-instar larval stage of Culex quinquefasciatus assessed as increase in mortality at 50 mg/L after 24 hr; type: functional, organism-based; procedure, shortened: as §1
Sf9 = assay: Cytotoxicity against Spodoptera frugiperda (fall armyworm) Sf9 cells assessed as growth inhibition at 1 to 200 mg/L after 6 to 24 hr by MTT assay; type: functional, cell-based
Procedure, shortened: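 Sf9 insect cells grown at 27 °C in TC-199-MK with 10% FCS, L-glutamine and penicillin–streptomycin–neomycin. Log-phase cells exposed to compounds (DMSO stock, 1% final solvent), 6, 12 or 24 h. MTT (5 mg/mL stock) added for a further 3 h, formazan dissolved in DMSO, A570 read. Inhibition = (A control − A treated)/A control ×100. Solvent-only control, triplicate.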

SMILES | Activity (Lipaphis erysimi [1]) | Activity (Culex quinquefasciatus [2]) | Activity (Culex quinquefasciatus [4]) | mortality at 1 µg/mL (Culex quinquefasciatus [5]) | other results
COC(=O)c1cc2c([nH]c3ccccc32)c(-c2c(C)nn(-c3ccccc3)c2Cl)n1 | Active | Active | Dose-dependent effect | < 34.9% | inhibition of growth at 200 µg/mL [3]: 60.9%
COc1cc(C2NC(C(=O)O)Cc3c2[nH]c2ccccc32)ccc1O (stereo unspecified) | Active | Active | Dose-dependent effect | < 34.9% | 
O=C(O)C1Cc2c([nH]c3ccccc23)CN1 (stereo unspecified) | Active | Active | Dose-dependent effect | < 34.9% | 
COC(=O)C1Cc2c([nH]c3ccccc23)C(C)N1 (stereo unspecified) | Active | Active | Dose-dependent effect | < 34.9% | 
COC(=O)c1cc2c([nH]c3ccccc32)c(-c2ccccc2)n1 |  |  | Dose-dependent effect | < 34.9% | mortality at 200 µg/mL (Lipaphis erysimi [6]): 75.8%; LC90 (Lipaphis erysimi [7]): 418.63 µg/mL (≈ 1380 µM); LC50 (Lipaphis erysimi [7]; Lipaphis erysimi, in Brassica, 48 h): 68 µg/mL (≈ 225 µM); mortality at 50 µg/mL (Lipaphis erysimi [8]): 15.3%; LC90 (Culex quinquefasciatus [9]): 295.13 µg/mL (≈ 976 µM); LC50 (Culex quinquefasciatus [9]; Culex quinquefasciatus, Instar larval stage, 24 h): 24 µg/mL (≈ 79.3 µM); mortality at 100 µg/mL (Culex quinquefasciatus [10]): 80.5%; Activity (Culex quinquefasciatus [11]): Active
COc1ccc2c(c1)[nH]c1c(C)nccc12 [HARMINE] | Active | Active |  |  | mortality at 200 µg/mL (Lipaphis erysimi [6]): 49.6%; Imax [3]: 40.31%
CC1NC(C(=O)O)Cc2c1[nH]c1ccccc21 (stereo unspecified) | Active | Active | Dose-dependent effect | < 34.9% | 
O=C(O)C1Cc2c([nH]c3ccccc23)C(c2ccccc2)N1 (stereo unspecified) |  |  | Dose-dependent effect | < 34.9% | mortality at 200 µg/mL (Lipaphis erysimi [6]): 87.3%; LC90 (Lipaphis erysimi [7]): 240.1 µg/mL (≈ 821 µM); mortality at 50 µg/mL (Lipaphis erysimi [8]): 36.4%; LC90 (Culex quinquefasciatus [9]): 88.29 µg/mL (≈ 302 µM); mortality at 100 µg/mL (Culex quinquefasciatus [10]): 93.3%; Activity (Culex quinquefasciatus [11]): Active; inhibition of growth at 200 µg/mL [3]: 71.5%
COC(=O)C1Cc2c([nH]c3ccccc23)C(c2ccc(O)c(OC)c2)N1 (stereo unspecified) | Active | Active | Dose-dependent effect | < 34.9% | 
COC(=O)c1cc2c([nH]c3ccccc32)c(-c2ccc(Cl)cc2)n1 | Active | Active | Dose-dependent effect | < 34.9% | 
COC(=O)C1Cc2c([nH]c3ccccc23)CN1 (stereo unspecified) | Active | Active | Dose-dependent effect | < 34.9% | 
COC(=O)c1cc2c([nH]c3ccccc32)c(-c2ccccc2O)n1 | Active | Active | Dose-dependent effect | < 34.9% | 
COC(=O)C1Cc2c([nH]c3ccccc23)C(c2ccccc2)N1 (stereo unspecified) | Active | Active | Dose-dependent effect | < 34.9% | 
COC(=O)c1cc2c([nH]c3ccccc32)c(C)n1 | Active | Active | Dose-dependent effect | < 34.9% | 
COC(=O)C1Cc2c([nH]c3ccccc23)C(C(Cl)(Cl)Cl)N1 (stereo unspecified) | Active | Active | Dose-dependent effect | < 34.9% | growth inhibition (GI) (Sf9): inactive
O=C(O)C1Cc2c([nH]c3ccccc23)C(C(Cl)(Cl)Cl)N1 (stereo unspecified) | Active | Active | Dose-dependent effect | < 34.9% | 
Cc1nc(C(=O)O)cc2c1[nH]c1ccccc12 [HARMAN-3-CARBOXYLIC ACID] | Active | Active | Dose-dependent effect | < 34.9% | 
